Here are results for 14 compounds from ChEMBL document CHEMBL1949627, “Novel triacsin C analogs as potential antivirals against rotavirus infections” (Eur J Med Chem, 2012).

Active and inactive are the calls of the source. The calls are words filed in the database; no cut-off is given here.

Series [1] can be described thus: Cytotoxicity against monkey MA104 cells after 24 hrs. In kind it is cell-based, Macaca mulatta. The note with it: rhesus monkey, read-out: TD50. The method, boiled down:
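Confluent MA104 cells exposed to a range of compound concentrations for 24 hrs; cytotoxicity read with a non-radioactive cytotoxicity (CytoTox 96) kit; TD50 derived by the Litchfield–Wilcoxon method.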

The test system of series [2] is Rotavirus. Put plainly: Antiviral activity against Rotavirus Wa in MA104 cells assessed as inhibition of viral replication after 24 hrs by immunofluorescent assay and Western blotting analysis. It counts as functional, organism-based.
For series [3], the system named is Rotavirus. Kind of series: Antiviral activity against Rotavirus SA11 in MA104 cells assessed as inhibition of viral replication after 24 hrs by immunofluorescent assay and Western blotting analysis. It counts as functional. The note with it: SA11, MA104, 24 h, read-out: ED50 (the source's name). The procedure, abridged: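 Confluent MA104 monolayers infected 1 hr, PBS-washed, then given MEM with compound or DMSO (0.1%) plus trypsin 1 μg/ml. VP6 tracked by IFA (methanol fixation, anti-VP6 mAb, FITC secondary) or Western blot (β-actin control). ED50 derived from TCID50 titers at 24 hr post infection, MOI 0.05, by Litchfield–Wilcoxon.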

The test system of a further series is Huh-7. Kind of series: Inhibition of lipogenesis in human HuH7 cells assessed as inhibition of increase in lipid droplets at 1 uM after 72 hrs by NBD-cholesterol based fluorescence analysis. It counts as functional, cell-based. The method, boiled down: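 Confluent uninfected Huh-7 cells, in which lipid droplets form spontaneously, treated with compound or 0.1% DMSO for 72 hrs. Medium then replaced with NBD-cholesterol (1 μg/ml) for a further 12 hrs. Cells fixed in 4% formaldehyde for 10 min, PBS-washed, and lipid-droplet fluorescence examined by fluorescence microscopy.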

A further series deals with MA104. Put plainly: Inhibition of lipogenesis in monkey MA104 cells infected with Rotavirus SA11 assessed as inhibition of increase in lipid droplets at 1 uM after 10 hrs by NBD-cholesterol based fluorescence analysis. In kind it is functional, cell-based. The note with it: Macaca mulatta. The method, boiled down:
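Confluent MA104 cells, mock- or SA11-infected at MOI 10, incubated with compound or 0.1% DMSO in medium with NBD-cholesterol 1 μg/ml and trypsin 1 μg/ml. Fixed at 10 hr post infection in 4% formaldehyde for 10 min, PBS-washed twice; lipid-droplet fluorescence viewed by fluorescence microscopy.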

A short description of series [4]: Therapeutic index, ratio of TD50 for monkey MA104 cells to ED50 for Rotavirus SA11. In kind it is cell-based. The note with it: read-out: Ratio TD50/ED50. The method, boiled down: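 TD50: confluent MA104 cells exposed to graded compound concentrations for 24 hrs, cytotoxicity read with CytoTox 96 non-radioactive kit, Litchfield–Wilcoxon fit. ED50: SA11-infected MA104 (MOI 0.05) treated with compound plus trypsin 1 μg/ml, TCID50 titers at 24 hr, Litchfield–Wilcoxon. Index is TD50 divided by ED50.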

The test system of series [5] is Rotavirus. Kind of series: Virucidal activity against Rotavirus SA11 in MA104 cells assessed as reduction in viral titer at 100 uM pretreated for 2 hrs prior infection measured after 12 hrs postinfection by immunofluorescent assay. It counts as functional, organism-based.
Series [6] concerns Rotavirus. Kind of series: Virucidal activity against Rotavirus SA11 in MA104 cells assessed as reduction in viral titer at 100 uM pretreated for 2 hrs prior infection measured after 12 hrs postinfection by Western blotting analysis. It counts as functional, organism-based.

In the case of `CCC/C=C/C/C=C/C=C/C=N/NS(=O)(=O)CCl`, in series [1], the CC50 at 24 h was determined as 74 µM. Further, in the series with Rotavirus [2], the inhibition result was “Active”. In the series with Rotavirus [3], the EC50 was found to be 8.7 µM.
Turning to `CCCCCCCCCCCCCCCCNc1ccc(C(=O)O)cc1` [CETABEN], the CC50 at 24 h in series [1] was 75.5 µM. In addition, in the series on Rotavirus [3], the EC50 is 11.3 µM.
For the compound `Cc1c(C)c2c(c(C)c1O)CCC(C)(COc1ccc(CC3SC(=O)NC3=O)cc1)O2` (stereo unspecified) [TROGLITAZONE], the CC50 at 24 h in series [1] was determined as 18.5 µM. Further, the EC50 with Rotavirus [3] was 5.8 µM.
Turning to `C/C=C/C/C=C/CCC(=O)[C@H]1O[C@H]1C(N)=O` [CERULENIN], in series [1], the CC50 at 24 h was found to be 56.7 µM. The EC50 in the series on Rotavirus [3] amounted to 28.5 µM.
In the case of `CCC/C=C/C/C=C/C=C/C=N/NS(=O)(=O)C(C)C`, in series [1], the CC50 at 24 h amounted to 90.2 µM. The inhibition entry with Rotavirus [2] is “Active”. For the same compound, the EC50 with Rotavirus [3] turned out to be 9.8 µM.
For `CCCCCCCCCCC(C)(C)C(=O)Nc1c(OC)cc(OC)cc1OC` [CL-976], in series [1], the CC50 at 24 h came to 8.5 µM. In the series with Rotavirus [3], the EC50 came out at 4.3 µM.
For `CCC/C=C/C/C=C/C=C/C=N/N1CCCS1(=O)=O`, the CC50 at 24 h in series [1] was 86.4 µM. For the same compound, in the series with Huh-7, the inhibition result was “Dose-dependent effect”. Also, the inhibition entry in the series with MA104 and in the series on Rotavirus [2] was “Active” each time. Also, in the series on Rotavirus [3], the EC50 was found to be 2.2 µM.
On to `CCC/C=C/C/C=C/C=C/C=C/C#N`, for which, in series [1], the CC50 at 24 h amounted to 78.8 µM. Moreover, in the series with Rotavirus [2], the inhibition result is “Active”. Besides, the EC50 in the series with Rotavirus [3] was 21.3 µM.
On to `CCC/C=C/C/C=C/C=C/C=N/NS(=O)(=O)CCCCl`, for which the CC50 at 24 h in series [1] was determined as 86.3 µM. In addition, the inhibition result in the series with Rotavirus [2] is “Active”. The EC50 in the series with Rotavirus [3] is 11.5 µM.
Take `C=C(C)[C@@H]1CC[C@]2(C(=O)O)CC[C@]3(C)[C@H](CC[C@@H]4[C@@]5(C)CC[C@H](O)C(C)(C)[C@@H]5CC[C@]43C)[C@@H]12` [BETULINIC ACID]: the CC50 at 24 h in series [1] was 27.8 µM. Moreover, the EC50 in the series on Rotavirus [3] turned out to be 22.5 µM.
In the case of `CCC/C=C/C/C=C/C=C/C=N/NN=O` [TRIACSIN C], the CC50 at 24 h in series [1] came out at 49.6 µM. For the same compound, in series [4], the selectivity ratio turned out to be 248. Besides, in the series on Huh-7, the inhibition result was “Dose-dependent effect”. Moreover, the inhibition entry with Rotavirus [5] and in the series on Rotavirus [6] was “inactive” in each case. Besides, the inhibition result with MA104 was “Active”. The EC50 in the series on Rotavirus [3] was 0.2 µM.
As to `C=C1C(=O)O[C@H](CCCCCCCC)[C@H]1C(=O)O`, the CC50 at 24 h in series [1] was determined as 28.5 µM. In addition, the EC50 in the series with Rotavirus [3] was 21.2 µM.
For `O=C(Nc1ccccc1)Nc1ccc(-c2ccc(C(=O)[C@@H]3CCC[C@H]3C(=O)O)cc2)cc1` the same measures were 85.4 µM and 23.2 µM.
Turning to `CCC/C=C/C/C=C/C=C/CNc1ccc(C(=O)O)cc1`, in series [1], the CC50 at 24 h came out at 28.5 µM. Besides, in series [4], the selectivity ratio turned out to be 285. Also, the inhibition result in the series with Huh-7 was “Dose-dependent effect”. Also, the inhibition result in the series on Rotavirus [5] and with Rotavirus [6] was “inactive” each time. Also, the inhibition entry in the series on MA104 and in the series on Rotavirus [2] was “Active” throughout. Moreover, the EC50 in the series on Rotavirus [3] stood at 0.1 µM.
